Hits are enriched below; roughly 6.8% of the tested compounds scored in any of these assays.
core dimer inh = inhibitors of HCV core protein dimerization, primary screen, biochemical, TR-FRET, high-throughput; TR-FRET GST/Flag-core106 dimerization, 1536-well; inhibition, % at 5 µM; 300,000 compounds, 0.33% hits; AID 1899, 2009;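 active = inhibition above the mean of all tested compounds plus 3 SD, set per screening campaign, cut at about 45% in these data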
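Material: Tagged HCV core106 pair (GST and Flag) | Amount: GST-core106 13.5 nM, Flag-core106 17 nM | Medium: KF-containing HEPES buffer, pH 7.45, DTT, CHAPS, BSA | Reagent: Eu donor and XL665 acceptor anti-tag antibodies | Schedule: 4 h at 22.5 °C | Technique: Time-resolved FRET, ex 340 nm, em 617 and 671 nm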
PHOSPHO1 block = PubChem AID 1565; inhibition, % at 13.3 µM; recombinant PHOSPHO1, absorbance phosphatase assay; 290,000 compounds, 1.1% hits; in the data active = inhibition above about 60%
Target sequence (Q8TCT1 whole entry, looked up): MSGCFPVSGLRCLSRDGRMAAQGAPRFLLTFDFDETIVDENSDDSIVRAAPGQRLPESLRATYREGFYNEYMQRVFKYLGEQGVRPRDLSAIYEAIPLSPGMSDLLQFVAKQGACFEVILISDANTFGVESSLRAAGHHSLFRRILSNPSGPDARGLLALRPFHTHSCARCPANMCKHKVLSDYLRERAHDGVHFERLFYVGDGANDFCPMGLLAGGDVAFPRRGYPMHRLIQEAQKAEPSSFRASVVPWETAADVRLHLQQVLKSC
HSF1 inh = HSF1 inhibitors in luciferase reporter cells, primary screen, cell-based, NIH3T3, luminescence | NIH3T3-HGL HSE-luciferase, MG132-induced, luminescence 8 h; hits give low values | activity change, negative = inhibition, % at 7.5 µM (by protocol) | 300,000 compounds, 0.77% hits | AID 2098, 2009;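 active = more than half of replicate wells show activity change below -50%, luminescence cut by over half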;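 also: luciferase reports HSF-1 transcriptional activity via heat shock element; 0% = median of DMSO wells and -100% = zero luminescence signal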
HSF1 activator = HSF-1 activators, primary screen, NIH3T3-HGL cells, MG132 stress, luminescence, single point; NIH3T3-HGL HSF-1 luciferase reporter, 8 h; 100% = twice DMSO control signal; activation, % at 9 µM; 300,000 compounds, 1.7% hits;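 active = mean replicate activation of at least 50% with a set share of replicates each reaching 50%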;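 also: 0% = median of the neutral control wells and 100% = twice that signal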
AI-2 QS modul = Vibrio harveyi AI-2 quorum sensing modulators, primary screen, JMH597 strain, luminescence/OD600 ratio; Vibrio harveyi JMH597 AI-2 luminescence/OD600 ratio, 9 h; hits give low values; strain lacks LuxN and CqsS sensors; 0 = neutral-control median; AID 2094, 2009; activity change, % at 7.5 µM; 300,000 compounds, 0.4% hits; in the data active = activity change below about -75%, passing the limit was not always enough;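 also: luminescence divided by OD600 gain over 9 h not by final OD600 alone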
ALR H2O2 inh = inhibitors of human ALR sulfhydryl oxidase, primary screen, biochemical, H2O2 detection, HRP-luminol luminescence, single point | purified ALR, DTT oxidation | inhibition, % (test concentration not listed) | 290,000 compounds, 3.8% hits;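 active = mean replicate inhibition above about 79%, with every replicate also reaching it, limit read from the data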
Target sequence (P55789 whole entry, looked up): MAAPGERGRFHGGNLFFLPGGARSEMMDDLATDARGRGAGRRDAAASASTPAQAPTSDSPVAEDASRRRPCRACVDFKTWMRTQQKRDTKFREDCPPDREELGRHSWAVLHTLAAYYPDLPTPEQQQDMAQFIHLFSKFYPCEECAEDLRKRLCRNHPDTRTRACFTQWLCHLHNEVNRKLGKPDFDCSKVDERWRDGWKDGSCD
Active calls of the source: *.

`CC/C(=C(\c1ccc(O)cc1)c1ccc(OCCN(C)C)cc1)c1ccccc1` gave core dimer inh -7, PHOSPHO1 block 36, HSF1 inh 1, HSF1 activator -7, AI-2 QS modul 2 and ALR H2O2 inh 97*.
Screening Cc1ccc(-c2nc(C#N)c(N3CCC(C(N)=O)CC3)o2)cc1 returned core dimer inh -19, PHOSPHO1 block 32, HSF1 inh -9, HSF1 activator -8, AI-2 QS modul 0 and ALR H2O2 inh -5.
For COc1ccc(C(=O)Nc2ccccc2C(=O)Nc2ccccc2C(=O)O)cc1 the results were core dimer inh 10, PHOSPHO1 block 29, HSF1 inh 20, HSF1 activator inconclusive, AI-2 QS modul 12 and ALR H2O2 inh 98*.
`COc1ccc2cc(CN(CC3CCCO3)C(=S)Nc3ccccc3)c(=O)[nH]c2c1` (stereo not drawn) gave core dimer inh 3, PHOSPHO1 block 40, HSF1 inh 1, HSF1 activator 11, AI-2 QS modul 3 and ALR H2O2 inh -14.
Screening Cc1c(/C=N/NC(=O)c2cccs2)c2ccccc2n1Cc1ccccc1Cl returned core dimer inh 9, PHOSPHO1 block 34, HSF1 inh 14, HSF1 activator 15 and AI-2 QS modul 20.
Screening COc1ccc(OC2C(=O)N(Cc3ccc4c(c3)OCO4)C2c2sccc2C)cc1 (stereo not drawn) returned core dimer inh 12, PHOSPHO1 block -9, HSF1 inh -75*, HSF1 activator -80, AI-2 QS modul 13 and ALR H2O2 inh 0.
Screening O=C(CSc1ccc(Br)cc1)NC1CCS(=O)(=O)C1 (stereo not drawn) returned core dimer inh 1, HSF1 inh 5, HSF1 activator 22 and AI-2 QS modul 46.
For CCn1c(SCC(=O)Nc2nccs2)nnc1-c1ccc(C)cc1 the results were core dimer inh -1, PHOSPHO1 block 7, HSF1 inh 4, HSF1 activator 4, AI-2 QS modul -11 and ALR H2O2 inh -7.
CCOC(=O)N1CCN(C(=O)c2cccc(-n3c(=S)[nH]c4cc(Cl)ccc4c3=O)c2)CC1 was read as core dimer inh -2, PHOSPHO1 block 64*, HSF1 inh -7, HSF1 activator 2, AI-2 QS modul -8 and ALR H2O2 inh 79*.
Screening O=C1CC(c2ccc(O)c(O)c2)Oc2cc(O)cc(O)c21 (stereo not drawn) returned core dimer inh 1, PHOSPHO1 block -10, HSF1 inh 9, HSF1 activator 15, AI-2 QS modul 21 and ALR H2O2 inh 99*.
`COC(=O)c1sccc1NC(=O)CC1C(=O)NCCN1C(=O)c1ccc(F)cc1` (stereo not drawn) gave core dimer inh 0, PHOSPHO1 block 7, HSF1 inh 0, HSF1 activator -5, AI-2 QS modul 2 and ALR H2O2 inh -7.
Screening Nc1nc(C(F)(F)F)cc(=O)n1N returned core dimer inh -17, PHOSPHO1 block 24, HSF1 inh 6, HSF1 activator 19, AI-2 QS modul 12 and ALR H2O2 inh -6.
CCCNC(=S)Nc1ccc(Nc2ccccc2)cc1 was read as core dimer inh -14, PHOSPHO1 block 22, HSF1 inh 33, HSF1 activator 32, AI-2 QS modul -3 and ALR H2O2 inh 99*.
Cc1ccc(OCC(=O)Oc2cccc(C)c2C)cc1 was read as core dimer inh -1, PHOSPHO1 block 8, HSF1 inh 4, HSF1 activator 2, AI-2 QS modul 2 and ALR H2O2 inh -1.
Screening COCCN(C(=O)c1oc2ccccc2c1COC)c1c(N)n(CC(C)C)c(=O)[nH]c1=O returned ALR H2O2 inh -8.
Screening CN(C)c1ccc(/C=C/c2nnnn2-c2ccccc2)cc1 returned core dimer inh 0, PHOSPHO1 block 11, HSF1 inh -11, HSF1 activator -12, AI-2 QS modul 59 and ALR H2O2 inh 99*.
COc1cc(/C=C2/SC(=O)NC2=O)ccc1Oc1ccc([N+](=O)[O-])cc1[N+](=O)[O-] was read as core dimer inh 11, PHOSPHO1 block 16, AI-2 QS modul 49 and ALR H2O2 inh 97*.
CC1(C2CC2)NC(=O)N(CC(=O)N2CCN(S(=O)(=O)c3ccc(F)c(F)c3)CC2)C1=O (stereo not drawn) was read as ALR H2O2 inh -2.
O=C(O)c1cc(-c2ccc3c(c2)OCO3)nc2ccccc12 was read as core dimer inh 5, PHOSPHO1 block -11, HSF1 inh -2, HSF1 activator 3, AI-2 QS modul 16 and ALR H2O2 inh 9.
Screening Cn1c(=O)c(/C=C/c2ccc(F)cc2)nc2ccccc21 returned PHOSPHO1 block 30, HSF1 inh 46, HSF1 activator 60* and AI-2 QS modul 25.
For O/C(=C\c1nc2ccccc2[nH]1)c1cccs1 the results were core dimer inh 2, PHOSPHO1 block 39, HSF1 inh 50, HSF1 activator 60*, AI-2 QS modul 5 and ALR H2O2 inh 6.
`Cn1c(=O)[nH]c(=O)c2c1nc(N1CCCC1)n2CC(O)COc1ccccc1` (stereo not drawn) gave core dimer inh -1, PHOSPHO1 block 21, HSF1 inh -4, HSF1 activator 3, AI-2 QS modul 14 and ALR H2O2 inh 95*.
Screening Oc1ccc(/C=N/N2CCCCC2)c(O)c1 returned core dimer inh -6, PHOSPHO1 block 28, HSF1 inh -4, HSF1 activator 22, AI-2 QS modul 12 and ALR H2O2 inh 98*.
For Cc1ccc(Nc2c(N)c(=O)oc3ccccc23)cc1 the results were core dimer inh -8, PHOSPHO1 block 8, HSF1 inh 98, HSF1 activator 161* and AI-2 QS modul 10.
COc1cc(/C=N/Nc2ccc([N+](=O)[O-])cn2)cc(OC)c1O was read as PHOSPHO1 block -28, HSF1 inh -10, HSF1 activator 19, AI-2 QS modul -3 and ALR H2O2 inh 100*.
For O=C(O)/C(CC(=O)c1ccc(Cl)cc1)=N/Nc1ccc([N+](=O)[O-])cc1[N+](=O)[O-] the results were core dimer inh 18, PHOSPHO1 block 7, HSF1 inh 2, HSF1 activator -1, AI-2 QS modul 10 and ALR H2O2 inh 98*.
`CC(C)(C)NC(=O)C(=O)NN=C1CCCCCCCCCCC1` gave core dimer inh -3, PHOSPHO1 block 4, HSF1 inh 2, HSF1 activator 9, AI-2 QS modul 4 and ALR H2O2 inh -4.

Assay outcomes from PubChem BioAssay.
